# Source: PubChem BioAssay (several laboratories)
# Compounds with a hit are over-represented: about 0.7% of the library has one in this group of screens.
# HSV augment: enhancers of HSV replication in host cells, fold increase, host cell viability; AID 1956, 2009; HSV replication augmentation in cells; maximum fold increase; 0.005% of 220,000 active; in the data active means maximum fold increase above about 1.5; inconclusive means no clear call, values can overlap the other calls; tested in PC3 cells
# Rce1 inhib: yeast Rce1p protease inhibitors, primary screen, biochemical, fluorescence, cell-free homogeneous; calls only; 0.27% of 290,000 active; yeast membranes, quenched prenylated peptide cleavage fluorescence;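 active means fall in fluorescence gain of 50% or more versus controls, with final raw signal at or below 3038400; inconclusive means same 50% fall but final raw signal above 3038400; inactive means fall in fluorescence gain under 50%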;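 further: plate controls were neutral control wells for no effect and wells lacking membranes for full effect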
# GSK3beta inhib: human GSK3beta kinase inhibitors, primary screen, biochemical, cell-free homogeneous, HTS; Glycogen synthase kinase-3 beta (Homo sapiens), P49841; GST-GSK3beta kinase, ADP-Glo luminescence, 60 min; hits give low values; activity score (negative = inhibition), % at 10 µM; 0.038% of 300,000 active;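 active means more than half of replicate wells score below -50%, meaning over 50% inhibition versus plate controls; inconclusive means some replicates but at most half score below -50%; inactive means no replicate scores below -50%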;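 further: 0% = median DMSO wells and -100% = median GW8510 positive control wells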
#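 Test system – GST-tagged human GSK3beta kinase, cell-free · Incubation – 60 min enzyme reaction, room temperature · Signal – ADP-Glo luminescence · Also added – peptide substrate and ATP at 25 µM · Controls – DMSO neutral wells and GW8510 at 20 µM as positive · Buffer or medium – Tris/MgCl2 kinase buffer · Measure – Luminescence-derived activity versus plate DMSO and GW8510 wells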
# GSK3A inh: blockers of GSK3A enzyme activity – biochemical, luminescence, cell-free homogeneous, HTS, primary screen | 0.1% of 320,000 active | inhibition, % at 10 µM | Glycogen synthase kinase-3 alpha (Homo sapiens), P49840 | GSK-3 alpha kinase, ADP-Glo luminescence, 60 min;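 active means more than half of replicates show inhibition above 20%; inconclusive means some but at most half of replicates above 20% inhibition; inactive means no replicate shows inhibition above 20%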;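 further: GST-tagged GSK-3 alpha with peptide substrate and 25 µM ATP; 0% = DMSO neutral wells and 100% = GW8510 positive control wells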
# Target sequence (P49840 whole entry, looked up): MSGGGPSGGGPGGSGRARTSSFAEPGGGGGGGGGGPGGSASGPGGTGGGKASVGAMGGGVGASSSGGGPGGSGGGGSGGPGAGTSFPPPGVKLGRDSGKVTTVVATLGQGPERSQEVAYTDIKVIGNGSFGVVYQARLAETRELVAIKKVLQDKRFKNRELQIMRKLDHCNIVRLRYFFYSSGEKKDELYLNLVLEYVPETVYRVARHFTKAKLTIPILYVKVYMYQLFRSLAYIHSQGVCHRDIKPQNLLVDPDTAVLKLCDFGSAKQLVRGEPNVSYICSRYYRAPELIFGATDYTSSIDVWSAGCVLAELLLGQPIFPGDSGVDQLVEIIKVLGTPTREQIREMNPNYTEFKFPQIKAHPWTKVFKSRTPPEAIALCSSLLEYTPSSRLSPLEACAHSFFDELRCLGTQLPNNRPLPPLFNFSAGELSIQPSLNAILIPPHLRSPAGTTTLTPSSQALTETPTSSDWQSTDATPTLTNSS
# Lipid droplet: inhibitors of hepatocyte lipid droplet formation, primary screen, imaging, high-throughput imaging, BODIPY stain. inhibition, % at 6.5 µM. AML12 mouse hepatocytes, oleate lipid droplets. 0.4% of 240,000 active;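 active means lipid droplet intensity inhibited by at least 50%, with more than 500 cells counted; inconclusive means wells with under 300 cells, treated as cytotoxic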
#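 Test system: AML12 mouse liver cells; schedule: overnight exposure; technique: high-content imaging of BODIPY-stained droplets and DAPI nuclei; read-out: % inhibition of corrected integrated BODIPY droplet signal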
# STK33 inh: inhibitors of purified STK33 kinase, primary screen, biochemical, ADP-Glo luminescence, homogeneous, cell-free; Serine/threonine-protein kinase 33 (Homo sapiens), Q9BYT3; MBP phosphorylation; inhibition, % at 10 µM; 0.073% of 320,000 active; AID 2661, 2010;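 active means inhibition at or above 25%, using the most active replicate where run in duplicate; inactive means inhibition below 25%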
# The depositor's hits bear a star; i = inactive; ? = inconclusive; . = no result given; + = active, no number.
SMILES,HSV augment,Rce1 inhib,GSK3beta inhib,GSK3A inh,Lipid droplet,STK33 inh
COc1cc(/C=C2\SC(=Nc3ccccc3)NC2=O)cc(Cl)c1O,.,i,-4,7,-8,7
COCc1ccc(C(=O)N2CCCC(Nc3ccc(C(C)C)cc3)C2)o1 (stereo unspecified),.,i,1,-1,8,-3
NS(=O)(=O)c1ccc(N/N=C/c2cn(-c3ccccc3)nc2-c2cccs2)c([N+](=O)[O-])c1,i,i,1,-5,24,0
COc1ccc2cc(C(=O)C3CCCN(C(=O)c4cc(=O)n(C)c(=O)n4C)C3)ccc2c1 (stereo unspecified),i,+,-1,5,-10,-1
OC(Cn1cnnc1)c1ccccc1 (stereo unspecified),.,i,2,-4,.,-1
Cc1cc2nn(-c3cccc4ccccc34)nc2cc1NC(=O)c1cccs1,i,+,-1,-3,.,0
Cc1cc(C)c(OCC(=O)NCCCn2nc(C)cc2C)c(C)c1,.,.,.,-2,.,-1
O=C(COc1ccccc1Cl)NC1CC1,.,i,1,0,12,-2
O=C(c1cn(-c2ccccc2)nc1-c1cccs1)N1CCN(c2ccccc2)CC1,i,+,2,-2,21,0
COc1ccc(N2CCN(C(=O)c3cc(-c4cccs4)nc4ccccc34)CC2)cc1,i,+,-2,-1,-13,1
CCCn1c(N)c(C(=S)NC(=O)C2CC2)c(=O)n(C)c1=O,i,.,.,.,-5,.
Cc1ccc(C)c(NC(=S)c2ccc3ccccc3n2)c1,i,i,1,-1,56*,-1
COc1ccc(CN2CCN(C(c3ccc(F)cc3)c3ccc(F)cc3)CC2)c(OC)c1OC,i,+,-1,-4,.,0
COc1ccc2[nH]cc(CCn3ccc(O)c(C/C=C/c4ccccc4)c3=O)c2c1,i,i,0,0,40,-1
COC(=O)c1cc(C)nc2c1c(C)nn2-c1ccccc1,.,.,.,0,.,0
Cc1ccc(C(=O)Nc2ccccc2C(=O)NCc2ccco2)cc1,.,.,.,0,.,-1
COc1ccc(C2/C=C\CN(C(=O)c3ccc(C)cc3)[C@H](Cc3ccccc3)C(=O)N2Cc2ccc(F)cc2)cc1 (stereo partly specified),i,+,2,-2,-7,-2
Cc1cc(C=C2C(=O)c3ccccc3C2=O)c(C)n1-c1cccc(C(=O)O)c1,.,i,-1,-1,-18,43*
COc1ccccc1Oc1ccc(S(=O)(=O)N2CCCCC2)cc1NC(=O)CCNC(C)=O,.,i,0,-3,-9,-1
C=CCn1c(N2CCCCCC2)nc2c1c(=O)n(C)c(=O)n2C,i,+,2,0,.,2
CN1CCN(C(=S)NC(=O)c2ccccc2Cl)CC1,.,+,-8,-2,24,0
Clc1ccccc1CSc1nnc(-c2ccncc2)o1,i,i,1,54*,.,0
C=CCOc1ccc(/C=C2\SC(N)=NC2=O)cc1OC,.,i,0,0,-10,3
CCCCN(CC)CCNC(=O)c1cc2c(=O)n(C)c3ccccc3c2s1,.,i,-1,-1,-4,4
CCCCCN(C(=O)CCC(=O)OCC(=O)c1ccc(C(C)CC)cc1)c1c(N)n(CCCC)c(=O)[nH]c1=O (stereo unspecified),.,i,0,-1,.,3
SMILES,HSV augment,Rce1 inhib,GSK3beta inhib,GSK3A inh,Lipid droplet,STK33 inh
CCOc1ccc2ccccc2c1/C=N/NC(=O)c1cc(C)[nH]n1,.,i,1,-2,-26,0
c1cncc(Nc2nc(-c3ccncc3)cs2)c1,i,i,-7,5,.,9
Oc1ccc2c(c1)oc1cc(O)ccc12,i,i,3,53*,-3,12
NS(=O)(=O)c1ccc(Nc2nc(-c3ccc(F)cc3)cs2)cc1,i,i,-8,13,-15,2
COc1cc(/C=N/Nc2ccc(C(F)(F)F)cn2)ccc1O,i,i,-37,4,14,28*
COc1cccc(-c2c(C(=O)N/N=C/c3cccs3)nnn2-c2nonc2N)c1,.,i,2,.,3,1
CCn1c2ccccc2c(=O)c2ccccc21,i,i,-18,10,-1,31*
Cc1nc(SC(C(=O)c2ccccc2)c2ccccc2)nc2ccccc12 (stereo unspecified),i,+,10,0,-41,-2
Cc1ccc(CNS(=O)(=O)N(C)C)cc1,i,i,0,.,7,-2
CCN(CC)CCNC(=O)c1ccc(NC(=O)C2CCN(c3ncnc4sc(C)c(C)c34)CC2)cc1,.,i,3,53*,2,3
CCN(Cc1ccccc1)c1ccc(/C=N/N=C(N)N)cc1,i,+,-8,8,-2,1
CN(C)CCCN(C(=O)c1cc(-c2cccs2)nc2ccccc12)c1nc2ccc(F)cc2s1,.,+,1,0,-1,0
CCn1c(=O)c2cc(C(=O)NCCCOC)sc2c2ccccc21,.,i,11,-1,14,1
N/C(=N/O)c1nc(N2CCCCC2)nc(N2CCCCC2)n1,i,i,-1,0,8,1
N#C/C(=C/c1ccc(F)cc1)c1nnc(NC(=O)c2ccccc2)s1,i,i,2,0,-2,0
CC/S(C)=N/S(=O)(=O)c1ccc(C)cc1 (stereo unspecified),i,i,-2,6,-4,2
Cc1cc(C(=O)N/N=C/c2c3ccccc3cc3ccccc23)n[nH]1,.,+,0,-1,-14,2
COc1ccccc1N1CCN(C(=O)c2coc(=O)c(Br)c2)CC1,i,+,-1,-4,14,0
CCCCNC(=O)c1cc2c(=O)n3cccc(C)c3nc2n(Cc2ccccc2)c1=N,.,+,-2,-5,.,-1
Clc1cccc(CSc2nnc(-c3c[nH]c4ccccc34)o2)c1,i,i,-8,0,-13,0
C=C(C)C1(O)OC(=O)C=C1OC (stereo unspecified),i,+,3,2,-18,-1
CCCCCn1c(=O)c(-c2nc3ccccc3[nH]2)c(O)c2ccccc21,i,+,1,4,19,1
